Test results reported in ChEMBL document CHEMBL1148778, “Synthesis and characterization of nonsteroidal glucocorticoid receptor modulators for multiple myeloma” (J Med Chem, 2007).

Experiments:
RPMI-8226 = experiment: Antiproliferative activity against human RPMI8226 cells after 4 days relative to Dexamethasone; assay type: functional
Progesterone receptor = biological target: T1, Progesterone receptor (Homo sapiens, UniProt P06401); experiment: Binding affinity to PR
T1 sequence (P06401 whole entry): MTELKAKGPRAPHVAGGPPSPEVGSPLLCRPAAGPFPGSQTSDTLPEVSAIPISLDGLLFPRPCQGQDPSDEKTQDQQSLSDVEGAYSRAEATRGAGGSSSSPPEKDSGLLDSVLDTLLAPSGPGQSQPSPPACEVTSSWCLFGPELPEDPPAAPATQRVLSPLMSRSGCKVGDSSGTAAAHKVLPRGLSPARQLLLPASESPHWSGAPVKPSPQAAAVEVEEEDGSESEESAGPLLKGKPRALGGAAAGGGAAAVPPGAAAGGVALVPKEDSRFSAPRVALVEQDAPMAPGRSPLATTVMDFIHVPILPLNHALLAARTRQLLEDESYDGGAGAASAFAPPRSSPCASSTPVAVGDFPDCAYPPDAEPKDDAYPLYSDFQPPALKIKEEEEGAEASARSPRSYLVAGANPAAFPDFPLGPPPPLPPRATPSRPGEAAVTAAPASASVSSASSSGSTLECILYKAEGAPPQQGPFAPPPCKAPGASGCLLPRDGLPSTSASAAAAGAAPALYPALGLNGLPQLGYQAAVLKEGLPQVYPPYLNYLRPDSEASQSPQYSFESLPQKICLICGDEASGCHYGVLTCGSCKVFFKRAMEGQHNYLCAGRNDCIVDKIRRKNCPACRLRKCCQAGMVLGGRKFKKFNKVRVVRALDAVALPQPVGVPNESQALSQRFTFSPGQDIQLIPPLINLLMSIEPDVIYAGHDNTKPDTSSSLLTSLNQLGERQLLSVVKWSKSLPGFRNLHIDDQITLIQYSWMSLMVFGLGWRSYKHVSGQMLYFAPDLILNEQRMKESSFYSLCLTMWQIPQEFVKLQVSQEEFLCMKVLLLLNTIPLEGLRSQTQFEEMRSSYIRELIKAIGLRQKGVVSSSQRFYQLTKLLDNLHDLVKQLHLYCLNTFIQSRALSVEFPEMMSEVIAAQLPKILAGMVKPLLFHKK
How it was run: (§1)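 Competitive binding assays on PR and MR. Values are means of at least three separate experiments, each with triplicate determinations, ± SEM. A value without SEM comes from a single determination.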

[1] = biological target: T2, Mineralocorticoid receptor (Homo sapiens, UniProt P08235); experiment: Binding affinity to MR; how it was run: as §1
T2 sequence (P08235 whole entry): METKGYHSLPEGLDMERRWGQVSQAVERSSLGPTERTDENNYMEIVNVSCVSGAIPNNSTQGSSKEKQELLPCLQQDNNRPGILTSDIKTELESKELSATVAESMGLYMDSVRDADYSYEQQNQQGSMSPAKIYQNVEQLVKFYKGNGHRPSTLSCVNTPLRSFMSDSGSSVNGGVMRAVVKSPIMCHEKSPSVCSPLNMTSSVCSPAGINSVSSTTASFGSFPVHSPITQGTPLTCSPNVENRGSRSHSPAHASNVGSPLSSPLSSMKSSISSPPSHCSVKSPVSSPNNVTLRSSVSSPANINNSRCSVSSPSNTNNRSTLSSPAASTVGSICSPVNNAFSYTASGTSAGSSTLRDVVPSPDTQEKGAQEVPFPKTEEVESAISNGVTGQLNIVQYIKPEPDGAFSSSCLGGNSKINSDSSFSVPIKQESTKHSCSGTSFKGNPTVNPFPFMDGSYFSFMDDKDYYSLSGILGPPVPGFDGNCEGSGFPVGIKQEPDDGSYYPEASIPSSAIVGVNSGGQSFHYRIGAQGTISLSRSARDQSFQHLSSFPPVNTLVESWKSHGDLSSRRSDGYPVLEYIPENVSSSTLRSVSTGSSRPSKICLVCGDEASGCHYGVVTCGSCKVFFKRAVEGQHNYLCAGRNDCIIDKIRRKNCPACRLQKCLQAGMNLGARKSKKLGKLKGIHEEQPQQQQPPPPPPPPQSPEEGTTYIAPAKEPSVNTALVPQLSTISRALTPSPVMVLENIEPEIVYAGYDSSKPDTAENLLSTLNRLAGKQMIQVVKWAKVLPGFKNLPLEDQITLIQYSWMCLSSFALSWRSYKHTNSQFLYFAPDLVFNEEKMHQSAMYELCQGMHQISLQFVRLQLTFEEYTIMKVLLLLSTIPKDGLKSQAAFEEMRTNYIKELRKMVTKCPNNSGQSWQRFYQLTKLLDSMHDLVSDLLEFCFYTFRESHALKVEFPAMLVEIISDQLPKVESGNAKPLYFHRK

Androgen receptor = biological target: T3, Androgen receptor (Homo sapiens, UniProt P10275); experiment: Binding affinity to AR
T3 sequence (P10275 whole entry): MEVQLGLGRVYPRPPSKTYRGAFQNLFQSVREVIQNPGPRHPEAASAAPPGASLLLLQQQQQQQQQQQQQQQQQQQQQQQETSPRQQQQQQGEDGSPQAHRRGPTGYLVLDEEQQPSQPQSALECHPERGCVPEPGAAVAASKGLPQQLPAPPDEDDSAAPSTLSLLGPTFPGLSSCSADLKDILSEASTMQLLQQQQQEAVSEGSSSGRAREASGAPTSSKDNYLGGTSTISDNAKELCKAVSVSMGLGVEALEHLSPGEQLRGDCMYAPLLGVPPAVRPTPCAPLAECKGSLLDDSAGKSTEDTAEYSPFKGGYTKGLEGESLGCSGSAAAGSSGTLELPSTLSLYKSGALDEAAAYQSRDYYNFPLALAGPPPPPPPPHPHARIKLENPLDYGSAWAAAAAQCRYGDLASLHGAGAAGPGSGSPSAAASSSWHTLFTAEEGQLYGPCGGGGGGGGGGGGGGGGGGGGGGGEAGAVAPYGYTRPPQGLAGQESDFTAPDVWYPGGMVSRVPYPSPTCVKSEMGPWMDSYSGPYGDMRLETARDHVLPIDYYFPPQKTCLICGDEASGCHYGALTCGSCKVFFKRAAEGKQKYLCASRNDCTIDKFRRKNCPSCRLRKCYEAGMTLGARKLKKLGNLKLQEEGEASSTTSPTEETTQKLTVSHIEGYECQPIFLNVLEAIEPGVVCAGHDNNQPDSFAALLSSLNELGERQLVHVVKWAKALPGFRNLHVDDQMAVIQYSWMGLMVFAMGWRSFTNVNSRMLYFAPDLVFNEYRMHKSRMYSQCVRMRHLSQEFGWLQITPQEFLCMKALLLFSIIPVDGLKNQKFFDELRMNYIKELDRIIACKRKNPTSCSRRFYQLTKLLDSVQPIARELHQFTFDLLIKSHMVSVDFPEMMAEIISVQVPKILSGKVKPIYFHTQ

Ki (Progesterone receptor) [nM]	Ki [1] [nM]	Ki (Androgen receptor) [nM]	SMILES	Efficacy (RPMI-8226) [%]
190	10	150	COCc1ccsc1/C=C1\Oc2ccc(O)c(OC)c2-c2ccc3c(c21)C(C)=CC(C)(C)N3	98
1400	980	290	COc1c(O)ccc2c1-c1ccc3c(c1/C(=C/c1sccc1CO)O2)C(C)=CC(C)(C)N3	99

SMILES	Ki (Progesterone receptor) [nM]	Ki [1] [nM]	Ki (Androgen receptor) [nM]	Efficacy (RPMI-8226) [%]
CO/N=C(\C)c1ccsc1/C=C1\Oc2ccc(O)c(OC)c2-c2ccc3c(c21)C(C)=CC(C)(C)N3	38	48	110	101
